The target of data set [1] is Phosphatidylinositol 4,5-bisphosphate 3-kinase catalytic subunit beta isoform (Homo sapiens, UniProt P42338). Put plainly: Inhibition of human PI3Kbeta.
Data set [2] deals with Mitogen-activated protein kinase 14 (Homo sapiens) (UniProt Q16539). The data set is described as follows: Residual activity at human SAPK2a at 10 uM in presence of 10 uM ATP relative to control. The method, boiled down:
(§1)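 Single-concentration counter-screen across a panel of 80 Ser/Thr and Tyr protein kinases. Compound was tested at 10 µM with ATP at 10 µM. Activity remaining in each kinase is expressed relative to control.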

The target in data set [3] is Tyrosine-protein kinase Lck (Homo sapiens) (UniProt P06239). Put plainly: Residual activity at human Lck at 10 uM in presence of 10 uM ATP relative to control. The essentials: as §1
Tyrosine-protein kinase Lck (Homo sapiens), sequence (P06239 2-509 limits assumed): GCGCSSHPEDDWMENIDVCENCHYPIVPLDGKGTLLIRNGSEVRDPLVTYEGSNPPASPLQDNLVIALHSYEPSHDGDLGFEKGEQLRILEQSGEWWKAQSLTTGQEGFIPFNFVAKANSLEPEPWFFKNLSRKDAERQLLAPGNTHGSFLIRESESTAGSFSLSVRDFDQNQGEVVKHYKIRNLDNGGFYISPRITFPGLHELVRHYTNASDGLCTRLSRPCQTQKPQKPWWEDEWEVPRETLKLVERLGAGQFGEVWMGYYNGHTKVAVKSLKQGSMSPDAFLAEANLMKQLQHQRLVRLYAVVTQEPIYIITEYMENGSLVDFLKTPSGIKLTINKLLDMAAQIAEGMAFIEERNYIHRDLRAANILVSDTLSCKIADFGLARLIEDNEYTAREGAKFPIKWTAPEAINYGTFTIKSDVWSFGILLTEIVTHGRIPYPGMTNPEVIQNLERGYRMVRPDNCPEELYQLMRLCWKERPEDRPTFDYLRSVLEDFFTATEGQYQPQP
Data set [4] deals with Protein kinase C beta type (Homo sapiens) (UniProt P05771). Put plainly: Residual activity at human PKCbeta2 at 10 uM in presence of 10 uM ATP relative to control. The essentials: as §1
Protein kinase C beta type (Homo sapiens), sequence (P05771 2-671 limits assumed): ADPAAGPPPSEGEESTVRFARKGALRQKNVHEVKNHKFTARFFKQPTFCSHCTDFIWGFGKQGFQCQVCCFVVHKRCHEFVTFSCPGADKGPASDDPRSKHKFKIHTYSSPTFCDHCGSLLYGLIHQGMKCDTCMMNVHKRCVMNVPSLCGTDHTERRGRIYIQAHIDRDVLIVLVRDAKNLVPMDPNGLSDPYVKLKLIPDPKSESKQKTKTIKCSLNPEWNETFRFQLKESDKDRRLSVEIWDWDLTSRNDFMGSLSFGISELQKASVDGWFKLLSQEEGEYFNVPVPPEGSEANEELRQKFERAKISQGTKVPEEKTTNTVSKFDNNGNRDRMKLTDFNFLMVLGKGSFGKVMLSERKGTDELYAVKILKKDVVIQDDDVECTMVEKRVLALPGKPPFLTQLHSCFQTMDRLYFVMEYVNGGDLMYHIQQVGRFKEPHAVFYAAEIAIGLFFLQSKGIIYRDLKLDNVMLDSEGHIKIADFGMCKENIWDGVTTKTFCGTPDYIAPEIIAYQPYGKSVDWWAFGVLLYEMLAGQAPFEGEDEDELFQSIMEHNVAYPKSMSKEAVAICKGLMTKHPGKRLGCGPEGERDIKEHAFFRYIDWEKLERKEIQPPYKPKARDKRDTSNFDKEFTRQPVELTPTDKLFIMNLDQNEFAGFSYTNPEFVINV
For data set [5], the target named is T1, Phosphatidylinositol 4,5-bisphosphate 3-kinase catalytic subunit delta isoform (Homo sapiens, UniProt O00329).
T1 sequence (O00329 whole entry): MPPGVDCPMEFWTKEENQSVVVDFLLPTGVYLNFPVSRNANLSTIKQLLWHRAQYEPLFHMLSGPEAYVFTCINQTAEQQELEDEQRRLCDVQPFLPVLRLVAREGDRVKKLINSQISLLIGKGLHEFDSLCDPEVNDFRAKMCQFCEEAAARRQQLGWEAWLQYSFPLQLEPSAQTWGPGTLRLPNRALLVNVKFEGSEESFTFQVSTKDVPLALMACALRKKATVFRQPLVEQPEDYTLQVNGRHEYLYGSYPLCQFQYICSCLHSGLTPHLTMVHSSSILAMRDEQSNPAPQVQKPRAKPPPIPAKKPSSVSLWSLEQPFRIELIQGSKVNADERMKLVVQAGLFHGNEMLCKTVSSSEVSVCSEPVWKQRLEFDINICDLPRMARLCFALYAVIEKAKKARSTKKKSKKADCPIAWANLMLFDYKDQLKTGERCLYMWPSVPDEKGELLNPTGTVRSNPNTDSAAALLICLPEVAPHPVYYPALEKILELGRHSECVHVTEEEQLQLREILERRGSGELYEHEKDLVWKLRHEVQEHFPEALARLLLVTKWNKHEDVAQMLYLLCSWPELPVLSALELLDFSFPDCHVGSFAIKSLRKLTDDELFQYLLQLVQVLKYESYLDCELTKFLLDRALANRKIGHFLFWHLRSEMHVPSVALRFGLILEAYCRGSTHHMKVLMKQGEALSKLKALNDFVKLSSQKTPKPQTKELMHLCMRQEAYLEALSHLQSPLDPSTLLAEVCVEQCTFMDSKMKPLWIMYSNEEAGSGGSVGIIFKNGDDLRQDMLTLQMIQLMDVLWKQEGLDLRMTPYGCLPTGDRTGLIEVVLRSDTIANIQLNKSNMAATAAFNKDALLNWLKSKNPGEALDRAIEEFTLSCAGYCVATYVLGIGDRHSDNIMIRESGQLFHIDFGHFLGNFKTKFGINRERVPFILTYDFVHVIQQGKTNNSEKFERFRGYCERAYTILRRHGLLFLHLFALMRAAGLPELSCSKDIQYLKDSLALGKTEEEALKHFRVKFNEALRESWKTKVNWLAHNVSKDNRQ
Put plainly: Inhibition of human PI3Kdelta.

For data set [6], the target named is Protein kinase C theta type (Homo sapiens) (UniProt Q04759). The data set is described as follows: Residual activity at human PKCtheta at 10 uM in presence of 10 uM ATP relative to control. The method, boiled down: as §1
Protein kinase C theta type (Homo sapiens), sequence (Q04759 whole entry, looked up): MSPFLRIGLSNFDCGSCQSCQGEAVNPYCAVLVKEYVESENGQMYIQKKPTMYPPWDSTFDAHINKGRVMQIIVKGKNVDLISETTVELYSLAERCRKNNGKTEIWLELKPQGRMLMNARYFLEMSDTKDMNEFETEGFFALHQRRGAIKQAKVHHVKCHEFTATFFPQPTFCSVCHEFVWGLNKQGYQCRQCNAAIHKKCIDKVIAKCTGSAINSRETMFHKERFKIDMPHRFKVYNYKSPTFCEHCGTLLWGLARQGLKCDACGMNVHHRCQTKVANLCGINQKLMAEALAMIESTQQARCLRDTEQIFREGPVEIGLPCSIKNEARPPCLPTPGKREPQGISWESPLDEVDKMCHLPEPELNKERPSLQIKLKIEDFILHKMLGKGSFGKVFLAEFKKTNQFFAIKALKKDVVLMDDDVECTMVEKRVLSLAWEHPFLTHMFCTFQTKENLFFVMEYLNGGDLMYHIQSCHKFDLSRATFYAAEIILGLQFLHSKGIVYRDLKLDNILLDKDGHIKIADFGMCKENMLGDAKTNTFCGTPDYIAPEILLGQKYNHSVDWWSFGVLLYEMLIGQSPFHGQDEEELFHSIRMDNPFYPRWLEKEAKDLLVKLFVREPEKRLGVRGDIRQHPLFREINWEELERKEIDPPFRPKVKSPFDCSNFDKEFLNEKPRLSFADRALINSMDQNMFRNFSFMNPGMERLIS
In data set [7] the target is Protein kinase C alpha type (Homo sapiens) (UniProt P17252). Put plainly: Residual activity at human PKCalpha at 10 uM in presence of 10 uM ATP relative to control. The method, boiled down: as §1
Data set [8] in a line: Cmax in rat at 10 mg/kg, iv. It is filed as ADME, organism-based. On the set-up: dose 10 mg/kg, route intravenous. The settings on record: in vivo. The method, boiled down: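 Rats given a single 10 mg/kg dose, intravenously or orally. The compound was given as its potassium salt, prepared with KOH in THF/water, for the in vivo work.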
Data set [9] concerns the target Tyrosine-protein kinase receptor UFO (Homo sapiens) (UniProt P30530). The data set is described as follows: Residual activity at human Axl at 10 uM in presence of 10 uM ATP relative to control. The method, boiled down:
(§2)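 Panel of Ser/Thr and Tyr protein kinases, each tested with 10 µM compound in the presence of 10 µM ATP; activity expressed relative to control.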

The target in data set [10] is Inhibitor of nuclear factor kappa-B kinase subunit beta (Homo sapiens) (UniProt O14920). Put plainly: Residual activity at human IKK-beta at 10 uM in presence of 10 uM ATP relative to control. The essentials: as §2
In data set [11] the target is MAP kinase-activated protein kinase 5 (Homo sapiens) (UniProt Q8IW41). The data set is described as follows: Residual activity at human PRAK at 10 uM in presence of 10 uM ATP relative to control. The essentials:
as §1

Data set [12] concerns THP-1. Put plainly: Inhibition of MCP1-induced PKB/Akt phosphorylation in THP1 cells. Type of data set: functional, cell-based. The settings on record: Homo sapiens. The method, boiled down:
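THP-1 monocytes starved 3 h in serum-free medium and pretreated with inhibitor or DMSO (15 min in methods; 20 min in figure legend). Stimulated with 100 nM MCP-1/CCL2 for 30 s, or with 50 ng/mL CSF-1 for 5 min. Phospho-Ser-473 and total Akt detected by Western blot and quantified.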

In data set [13] the test system is THP-1. Put plainly: Inhibition of CSF-1-induced PKB/Akt phosphorylation in THP1 cells. The settings on record: Homo sapiens.

One may read the IC50 as the midpoint of a concentration-inhibition curve. The term Cmax denotes the highest concentration seen after dosing.

Mitogen-activated protein kinase 14 (Homo sapiens), sequence (Q16539 whole entry): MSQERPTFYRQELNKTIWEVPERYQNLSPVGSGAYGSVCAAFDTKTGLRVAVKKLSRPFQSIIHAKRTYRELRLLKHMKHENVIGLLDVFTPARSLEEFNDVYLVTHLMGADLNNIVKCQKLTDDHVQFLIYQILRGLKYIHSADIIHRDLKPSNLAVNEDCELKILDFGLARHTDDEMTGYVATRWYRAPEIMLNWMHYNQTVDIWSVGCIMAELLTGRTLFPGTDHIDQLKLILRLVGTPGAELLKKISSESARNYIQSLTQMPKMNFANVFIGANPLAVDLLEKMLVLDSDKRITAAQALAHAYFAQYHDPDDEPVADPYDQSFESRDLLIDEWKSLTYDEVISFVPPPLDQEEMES
Phosphatidylinositol 4,5-bisphosphate 3-kinase catalytic subunit beta isoform, sequence (P42338 whole entry, canonical isoform): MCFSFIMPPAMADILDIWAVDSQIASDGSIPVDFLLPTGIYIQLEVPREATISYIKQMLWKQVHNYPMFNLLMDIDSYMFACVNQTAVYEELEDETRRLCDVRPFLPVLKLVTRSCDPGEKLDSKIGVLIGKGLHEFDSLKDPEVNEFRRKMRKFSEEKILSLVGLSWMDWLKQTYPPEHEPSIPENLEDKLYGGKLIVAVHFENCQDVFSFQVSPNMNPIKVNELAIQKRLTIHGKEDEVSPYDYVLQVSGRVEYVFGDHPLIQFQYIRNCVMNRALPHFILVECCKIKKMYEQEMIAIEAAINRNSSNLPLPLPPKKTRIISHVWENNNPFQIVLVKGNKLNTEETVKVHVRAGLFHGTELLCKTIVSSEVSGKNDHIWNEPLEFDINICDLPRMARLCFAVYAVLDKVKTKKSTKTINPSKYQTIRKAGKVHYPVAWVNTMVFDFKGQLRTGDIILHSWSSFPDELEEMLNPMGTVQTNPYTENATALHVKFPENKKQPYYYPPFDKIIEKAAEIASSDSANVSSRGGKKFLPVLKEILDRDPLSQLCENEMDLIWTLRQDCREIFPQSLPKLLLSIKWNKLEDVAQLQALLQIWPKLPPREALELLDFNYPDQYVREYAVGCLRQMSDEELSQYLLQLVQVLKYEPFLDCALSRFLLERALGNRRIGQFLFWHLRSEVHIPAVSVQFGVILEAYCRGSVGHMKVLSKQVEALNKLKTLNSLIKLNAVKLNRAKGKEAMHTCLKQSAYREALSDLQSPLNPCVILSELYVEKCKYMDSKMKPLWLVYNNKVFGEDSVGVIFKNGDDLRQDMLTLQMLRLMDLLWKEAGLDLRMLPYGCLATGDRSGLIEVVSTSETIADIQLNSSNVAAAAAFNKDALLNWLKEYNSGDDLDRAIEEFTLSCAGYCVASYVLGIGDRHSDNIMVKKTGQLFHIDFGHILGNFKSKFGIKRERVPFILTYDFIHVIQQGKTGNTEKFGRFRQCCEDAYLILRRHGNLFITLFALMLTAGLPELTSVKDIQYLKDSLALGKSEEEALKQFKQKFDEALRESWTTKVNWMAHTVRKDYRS
MAP kinase-activated protein kinase 5 (Homo sapiens), sequence (Q8IW41 whole entry): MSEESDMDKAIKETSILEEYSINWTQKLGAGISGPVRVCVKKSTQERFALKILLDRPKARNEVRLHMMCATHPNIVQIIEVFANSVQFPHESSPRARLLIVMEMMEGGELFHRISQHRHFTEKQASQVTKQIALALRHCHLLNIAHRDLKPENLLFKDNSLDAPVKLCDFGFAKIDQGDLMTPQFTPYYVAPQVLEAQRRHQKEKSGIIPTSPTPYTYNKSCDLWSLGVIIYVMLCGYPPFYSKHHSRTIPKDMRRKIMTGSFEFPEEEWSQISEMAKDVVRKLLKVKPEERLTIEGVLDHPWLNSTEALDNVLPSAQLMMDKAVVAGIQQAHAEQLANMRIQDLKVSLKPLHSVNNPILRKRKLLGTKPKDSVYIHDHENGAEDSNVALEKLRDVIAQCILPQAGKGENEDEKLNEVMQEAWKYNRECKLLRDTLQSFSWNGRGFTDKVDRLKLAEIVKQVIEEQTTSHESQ

Regarding `O=C1NC(=O)/C(=C/c2ccc(-c3ccc(F)cc3O)o2)S1`, the IC50 turned out to be 20 µM in data set [1], 20 µM in data set [5], 0.4 µM in data set [12] and 4.73 µM in data set [13]. The Activity in data set [2] stood at 84%; in data set [3], 104%; in data set [4] it was 98%; in data set [6], 102%; in [7] it was 98%; in data set [9], 74%. In addition, the Activity in data set [10] worked out at 89%; in data set [11] it was 95%. In data set [8], this molecule displayed a Cmax of 11400 ng/mL.

Values taken from ChEMBL document CHEMBL1138050, “Furan-2-ylmethylene thiazolidinediones as novel, potent, and selective inhibitors of phosphoinositide 3-kinase gamma” (J Med Chem, 2006).
